From ChEMBL document CHEMBL1268917, “Synthesis and biological evaluation of radio-iodinated benzimidazoles as SPECT imaging agents for NR2B subtype of NMDA receptor” (Bioorg Med Chem, 2010)

What was measured:
Kidney [1] = test: Biodistribution in ddY mouse kidney assessed per gram of tissue at 14.8 kBq, iv after 360 mins; format: ADME, organism-based; details: in vivo, 6 h
How it was run: (§1)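 Killed at set times after injection; organs and blood removed, weighed, gamma counted. Data as % injected dose per gram tissue, mean SD, n = 5–6.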

Lung [2] = test: Biodistribution in ddY mouse lung assessed per gram of tissue at 14.8 kBq, iv after 60 mins; format: ADME, organism-based; details: in vivo, 1 h
How it was run: (§2)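 Radioiodinated tracer (14.8 kBq) injected via tail vein into male ddY mice (6 weeks, 30–35 g). Organs removed at set times after injection, weighed and gamma-counted; uptake expressed as % injected dose per gram tissue, mean ± SD, n = 5–6.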

Pancreas [3] = test: Biodistribution in ddY mouse pancreas assessed per gram of tissue at 14.8 kBq, iv after 360 mins; format: ADME, organism-based; details: in vivo, 6 h; how it was run: as §2
Liver [4] = test: Biodistribution in ddY mouse liver assessed per gram of tissue at 14.8 kBq, iv after 360 mins; format: ADME, organism-based; details: in vivo, 6 h; how it was run: as §1
Brain [5] = test: Biodistribution in ddY mouse brain assessed per gram of tissue at 14.8 kBq, iv after 30 mins; format: ADME, organism-based; details: in vivo, 0.5 h; how it was run: as §1
Intestine [6] = test: Biodistribution in ddY mouse intestine assessed per gram of tissue at 14.8 kBq, iv after 60 mins; format: ADME, organism-based; details: in vivo, 1 h; how it was run: as §1
Heart [7] = test: Biodistribution in ddY mouse heart assessed per gram of tissue at 14.8 kBq, iv after 360 mins; format: ADME, organism-based; details: in vivo, 6 h; how it was run: as §1
Pancreas [8] = test: Biodistribution in ddY mouse pancreas assessed per gram of tissue at 14.8 kBq, iv after 30 mins; format: ADME, organism-based; details: in vivo, 0.5 h; how it was run: as §2
Heart [9] = test: Biodistribution in ddY mouse heart assessed per gram of tissue at 14.8 kBq, iv after 30 mins; format: ADME, organism-based; details: in vivo, 0.5 h; how it was run: as §1
Intestine [10] = test: Biodistribution in ddY mouse intestine assessed per gram of tissue at 14.8 kBq, iv after 180 mins; format: ADME, organism-based; details: in vivo, 3 h; how it was run: as §1
Brain [11] = test: Biodistribution in ddY mouse brain assessed per gram of tissue at 148 kBq, iv after 180 mins in presence of 200 mg/kg, iv of probenecid administered 30 mins before compound challenge (reference value: 0.44 +/- 0.06 %); details: in vivo, 3 h
Kidney [12] = test: Biodistribution in ddY mouse kidney assessed per gram of tissue at 148 kBq, iv after 180 mins in presence of 50 mg/kg, iv of cyclosporin A administered 30 mins before compound challenge (reference value: 4.49 +/- 1.34 %); format: ADME, organism-based; parameters: dose 50 mg/kg, route intravenous; details: in vivo, 3 h
Liver [13] = test: Biodistribution in ddY mouse liver assessed per gram of tissue at 14.8 kBq, iv after 0.5 mins; format: ADME, organism-based; details: in vivo; how it was run: as §1
Kidney [14] = test: Biodistribution in ddY mouse kidney assessed per gram of tissue at 14.8 kBq, iv after 60 mins; format: ADME, organism-based; details: in vivo, 1 h; how it was run: as §1
Brain [15] = test: Biodistribution in ddY mouse brain assessed per gram of tissue at 14.8 kBq, iv after 360 mins; format: ADME, organism-based; details: in vivo, 6 h; how it was run: as §1
Brain [16] = test: Biodistribution in ddY mouse brain assessed per gram of tissue at 14.8 kBq, iv after 60 mins; format: ADME, organism-based; details: in vivo, 1 h; how it was run: as §1
Liver [17] = test: Biodistribution in ddY mouse liver assessed per gram of tissue at 14.8 kBq, iv after 180 mins; format: ADME, organism-based; details: in vivo, 3 h; how it was run: as §1
Heart [18] = test: Biodistribution in ddY mouse heart assessed per gram of tissue at 14.8 kBq, iv after 5 mins; format: ADME, organism-based; details: in vivo; how it was run: as §1
Pancreas [19] = test: Biodistribution in ddY mouse pancreas assessed per gram of tissue at 14.8 kBq, iv after 0.5 mins; format: ADME, organism-based; details: in vivo; how it was run: as §2
Heart [20] = test: Biodistribution in ddY mouse heart assessed per gram of tissue at 14.8 kBq, iv after 0.5 mins; format: ADME, organism-based; details: in vivo; how it was run: as §1
Intestine [21] = test: Biodistribution in ddY mouse intestine assessed per gram of tissue at 14.8 kBq, iv after 0.5 mins; format: ADME, organism-based; details: in vivo; how it was run: as §1
Stomach [22] = test: Biodistribution in ddY mouse stomach assessed per gram of tissue at 14.8 kBq, iv after 360 mins; format: ADME, organism-based; details: in vivo, 6 h; how it was run: as §2
Pancreas [23] = test: Biodistribution in ddY mouse pancreas assessed per gram of tissue at 14.8 kBq, iv after 5 mins; format: ADME, organism-based; details: in vivo; how it was run: as §2
Kidney [24] = test: Biodistribution in ddY mouse kidney assessed per gram of tissue at 148 kBq, iv after 180 mins in presence of 200 mg/kg, iv of probenecid administered 30 mins before compound challenge (reference value: 6.29 +/- 1.47 %); details: in vivo, 3 h
Intestine [25] = test: Biodistribution in ddY mouse intestine assessed per gram of tissue at 14.8 kBq, iv after 5 mins; format: ADME, organism-based; details: in vivo; how it was run: as §1
Blood [26] = test: Biodistribution in ddY mouse blood assessed per gram of tissue at 14.8 kBq, iv after 0.5 mins; format: ADME, organism-based; details: in vivo; how it was run: as §1
Stomach [27] = test: Biodistribution in ddY mouse stomach assessed per gram of tissue at 14.8 kBq, iv after 180 mins; format: ADME, organism-based; details: in vivo, 3 h; how it was run: as §2
Intestine [28] = test: Biodistribution in ddY mouse intestine assessed per gram of tissue at 14.8 kBq, iv after 360 mins; format: ADME, organism-based; details: in vivo, 6 h; how it was run: as §1
Intestine [29] = test: Biodistribution in ddY mouse intestine assessed per gram of tissue at 14.8 kBq, iv after 30 mins; format: ADME, organism-based; details: in vivo, 0.5 h; how it was run: as §1
Pancreas [30] = test: Biodistribution in ddY mouse pancreas assessed per gram of tissue at 14.8 kBq, iv after 60 mins; format: ADME, organism-based; details: in vivo, 1 h; how it was run: as §2
Brain [31] = test: Biodistribution in ddY mouse brain assessed per gram of tissue at 148 kBq, iv after 180 mins in presence of 50 mg/kg, iv of cyclosporin A administered 30 mins before compound challenge (reference value: 0.50 +/- 0.04 %); format: ADME, organism-based; parameters: dose 50 mg/kg, route intravenous; details: in vivo, 3 h
Stomach [32] = test: Biodistribution in ddY mouse stomach assessed per gram of tissue at 14.8 kBq, iv after 5 mins; format: ADME, organism-based; details: in vivo; how it was run: as §2
Blood [33] = test: Biodistribution in ddY mouse blood assessed per gram of tissue at 14.8 kBq, iv after 60 mins; format: ADME, organism-based; details: in vivo, 1 h; how it was run: as §1
Liver [34] = test: Biodistribution in ddY mouse liver assessed per gram of tissue at 148 kBq, iv after 180 mins in presence of 50 mg/kg, iv of cyclosporin A administered 30 mins before compound challenge (reference value: 16.20 +/- 1.34 %); format: ADME, organism-based; parameters: dose 50 mg/kg, route intravenous; details: in vivo, 3 h
Lung [35] = test: Biodistribution in ddY mouse lung assessed per gram of tissue at 14.8 kBq, iv after 360 mins; format: ADME, organism-based; details: in vivo, 6 h; how it was run: as §2
Lung [36] = test: Biodistribution in ddY mouse lung assessed per gram of tissue at 14.8 kBq, iv after 0.5 mins; format: ADME, organism-based; details: in vivo; how it was run: as §2
Spleen [37] = test: Biodistribution in ddY mouse spleen assessed per gram of tissue at 14.8 kBq, iv after 30 mins; format: ADME, organism-based; details: in vivo, 0.5 h; how it was run: as §2
Blood [38] = test: Biodistribution in ddY mouse blood assessed per gram of tissue at 14.8 kBq, iv after 180 mins; format: ADME, organism-based; details: in vivo, 3 h; how it was run: as §1
Lung [39] = test: Biodistribution in ddY mouse lung assessed per gram of tissue at 14.8 kBq, iv after 180 mins; format: ADME, organism-based; details: in vivo, 3 h; how it was run: as §2
Blood [40] = test: Biodistribution in ddY mouse blood assessed per gram of tissue at 148 kBq, iv after 180 mins in presence of 200 mg/kg, iv of probenecid administered 30 mins before compound challenge (reference value: 0.46 +/- 0.07 %); format: ADME, organism-based; parameters: dose 200 mg/kg, route intravenous; details: in vivo, 3 h
Blood [41] = test: Biodistribution in ddY mouse blood assessed per gram of tissue at 14.8 kBq, iv after 30 mins; format: ADME, organism-based; details: in vivo, 0.5 h; how it was run: as §1
Spleen [42] = test: Biodistribution in ddY mouse spleen assessed per gram of tissue at 14.8 kBq, iv after 5 mins; format: ADME, organism-based; details: in vivo; how it was run: as §2
Lung [43] = test: Biodistribution in ddY mouse lung assessed per gram of tissue at 14.8 kBq, iv after 5 mins; format: ADME, organism-based; details: in vivo; how it was run: as §2

Q: With `Oc1ccc2nc(CN3CCC(Cc4ccc([125I])cc4)CC3)[nH]c2c1` as the compound, how does the Drug uptake (Kidney [1]) read?
A: 5.46 % ID/g

Q: And the Drug uptake (Lung [2])?
A: 7.54 % ID/g

Q: And the Drug uptake (Pancreas [3])?
A: 8.76 % ID/g

Q: And the Drug uptake (Liver [4])?
A: 30.16 % ID/g

Q: And the Drug uptake (Brain [5])?
A: 0.44 % ID/g

Q: What about the Drug uptake (Intestine [6]) of the same compound?
A: 2.35 % ID/g

Q: What about the Drug uptake (Heart [7]) of the same compound?
A: 1.58 % ID/g

Q: What about the Drug uptake (Pancreas [8]) of the same compound?
A: 6.1 % ID/g

Q: And the Drug uptake (Heart [9])?
A: 2.31 % ID/g

Q: And the Drug uptake (Intestine [10])?
A: 4.55 % ID/g

Q: What about the Drug uptake (Brain [11]) of the same compound?
A: 0.57 % ID/g

Q: And the Drug uptake (Kidney [12])?
A: 4.8 % ID/g

Q: And the Drug uptake (Liver [13])?
A: 14.68 % ID/g

Q: And the Drug uptake (Kidney [14])?
A: 10.34 % ID/g

Q: And the Drug uptake (Brain [15])?
A: 0.55 % ID/g

Q: And the Drug uptake (Brain [16])?
A: 0.48 % ID/g

Q: What about the Drug uptake (Liver [17]) of the same compound?
A: 32.22 % ID/g

Q: What about the Drug uptake (Heart [18]) of the same compound?
A: 5.39 % ID/g

Q: What about the Drug uptake (Pancreas [19]) of the same compound?
A: 0.49 % ID/g

Q: What about the Drug uptake (Heart [20]) of the same compound?
A: 1.47 % ID/g

Q: And the Drug uptake (Intestine [21])?
A: 4.02 % ID/g

Q: What about the Drug uptake (Stomach [22]) of the same compound?
A: 2.17 % ID/g

Q: What about the Drug uptake (Pancreas [23]) of the same compound?
A: 5.74 % ID/g

Q: And the Drug uptake (Kidney [24])?
A: 4.2 % ID/g

Q: What about the Drug uptake (Intestine [25]) of the same compound?
A: 1.83 % ID/g

Q: What about the Drug uptake (Blood [26]) of the same compound?
A: 3.22 % ID/g

Q: What about the Drug uptake (Stomach [27]) of the same compound?
A: 2.51 % ID/g

Q: And the Drug uptake (Intestine [28])?
A: 5.89 % ID/g

Q: What about the Drug uptake (Intestine [29]) of the same compound?
A: 2.39 % ID/g

Q: And the Drug uptake (Pancreas [30])?
A: 6.35 % ID/g

Q: What about the Drug uptake (Brain [31]) of the same compound?
A: 0.66 % ID/g

Q: And the Drug uptake (Stomach [32])?
A: 1.93 % ID/g

Q: And the Drug uptake (Blood [33])?
A: 0.75 % ID/g

Q: What about the Drug uptake (Liver [34]) of the same compound?
A: 15.2 % ID/g

Q: And the Drug uptake (Lung [35])?
A: 3.44 % ID/g

Q: And the Drug uptake (Lung [36])?
A: 6.6 % ID/g

Q: And the Drug uptake (Spleen [37])?
A: 5.91 % ID/g

Q: What about the Drug uptake (Blood [38]) of the same compound?
A: 0.3 % ID/g

Q: And the Drug uptake (Lung [39])?
A: 4.75 % ID/g

Q: What about the Drug uptake (Blood [40]) of the same compound?
A: 0.41 % ID/g

Q: And the Drug uptake (Blood [41])?
A: 0.67 % ID/g

Q: And the Drug uptake (Spleen [42])?
A: 5.66 % ID/g

Q: What about the Drug uptake (Lung [43]) of the same compound?
A: 14.48 % ID/g
